Screens: PubChem, The Scripps Research Institute Molecular Screening Center
MBD2 DNA inh = inhibitors of MBD2 binding to methylated DNA, primary screen, biochemical, TR-FRET, DNA-binding domain, human. actives 0.31% (n = 370,000). AID 686964, 2013. inhibition, % at 4.4 µM. Methyl-CpG-binding domain protein 2 (Homo sapiens), Q9UBB5. MBD2 binding to methylated oligonucleotide; in the data active = inhibition above about 13%
Target sequence (Q9UBB5 whole entry, looked up, the tested form may be a part): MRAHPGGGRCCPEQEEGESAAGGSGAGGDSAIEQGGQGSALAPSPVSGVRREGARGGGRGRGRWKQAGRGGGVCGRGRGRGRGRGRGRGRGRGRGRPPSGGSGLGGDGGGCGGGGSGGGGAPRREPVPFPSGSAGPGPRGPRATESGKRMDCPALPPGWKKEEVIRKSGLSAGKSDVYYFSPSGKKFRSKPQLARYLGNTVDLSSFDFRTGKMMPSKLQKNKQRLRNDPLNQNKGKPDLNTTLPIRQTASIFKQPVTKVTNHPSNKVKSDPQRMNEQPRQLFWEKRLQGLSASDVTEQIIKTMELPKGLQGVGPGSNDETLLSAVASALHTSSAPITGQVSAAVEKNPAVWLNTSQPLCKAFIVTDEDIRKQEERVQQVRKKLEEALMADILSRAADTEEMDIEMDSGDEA
ARFGAP1 inhibitor = inhibitors of rat ARFGAP1 GAP activity, primary screen, biochemical, fluorescence polarization, GDP tracer | ADP-ribosylation factor GTPase-activating protein 1 (Rattus norvegicus), Q62848 | Arfgap1-stimulated ARF1 GTP hydrolysis, GDP FP detection | inhibition, % at 16.5 µM | actives 0.26% (n = 360,000);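 active = inhibition above a per-plate limit, mean inhibition of low control wells plus 3 SD, cut at about 25% in these data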;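 also: 0% = DMSO wells with enzyme and 100% = wells lacking Arfgap1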
Target sequence (Q62848 1-136 limits assumed): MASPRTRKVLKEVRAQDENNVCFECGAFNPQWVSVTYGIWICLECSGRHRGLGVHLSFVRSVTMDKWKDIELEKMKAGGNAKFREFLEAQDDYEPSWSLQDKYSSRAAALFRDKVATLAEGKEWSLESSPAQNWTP
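Material: truncated rat Arfgap1 GAP domain; Incubation: compound-enzyme preincubation 20 min, reaction 120 min, detection 60 min, 25 °C; Read-out: percent inhibition of Arfgap1-stimulated GTP hydrolysis; Technique: FP, GDP Alexa 633 tracer displaced from anti-GDP antibody, 620/688 nm; Controls: No-Arfgap1 wells (100%) versus DMSO full-reaction wells (0%); Replication: single well per compound.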
TCR-CD3 inh = inhibitors of human TCR-CD3 interaction, primary screen, biochemical, fluorescence, TAMRA-labeled TCR probe; T-cell receptor (TCR); inhibition, % at 9.4 µM; actives 0.37% (n = 360,000); in the data active = inhibition above about 19%;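 also: recombinant mutant TCR 2C K166C tagged with TAMRA read by polarization; 0% = receptor in buffer alone and 100% = receptor with positive control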
LEDGF integ inh = blockers of LEDGF/p75-dependent integrase strand transfer – biochemical, TR-FRET, high throughput, primary screen | actives 0.64% (n = 370,000) | TR-FRET IN-LEDGF/p75 DNA integration, Eu/Cy5 | inhibition, % at 3.7 µM | HIV-1 integrase (with human LEDGF/p75);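 active = inhibition above the screen-wide mean plus 3 SD, cut at about 13% in these data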;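 also: signal is the Cy5 over europium emission ratio at 671 and 618 nm; 0% = plate median of compound wells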
ASAP1 GAP inh = inhibitors of human ASAP1 ArfGAP activity, primary screen, biochemical, fluorescence polarization. inhibition, % at 16.5 µM. ASAP1-stimulated ARF1 GTP hydrolysis, GDP FP detection. actives 0.19% (n = 360,000). AID 624377, 2012. Arf-GAP with SH3 domain, ANK repeat and PH domain-containing protein 1 (Homo sapiens), …; in the data active = inhibition above about 25%;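 also: 0% = vehicle with enzyme and substrate and 100% = no enzyme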
UHRF1 MBD2 ctr = UHRF1 methylated DNA binding inhibitors, primary screen, counter-screen for MBD2 inhibitor project, biochemical, TR-FRET, human UHRF1, single concentration; UHRF1 binding to methylated oligo; inhibition, % at 4.4 µM; actives 0.75% (n = 370,000); in the data active = inhibition above about 21%;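 also: UHRF1 SRA domain binding a hemimethylated CpG hairpin DNA probe; 0% = median of test compound wells and 100% = reference inhibitor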
The depositor's hits bear a star; x = no result given. Shown are actives, neighbours in structure and some others; about 2% of the full set was active somewhere.

SMILES | MBD2 DNA inh | ARFGAP1 inhibitor | TCR-CD3 inh | LEDGF integ inh | ASAP1 GAP inh | UHRF1 MBD2 ctr
COC(=O)[C@]12C[C@H](CC(=O)N3CCCC3)C(=O)N(Cc3ccc(Cl)cc3Cl)C1=C[C@H](C(C)C)O[C@@H]2C1CC1 | 0 | x | x | 6 | x | 0
Cn1ccc(/C=N/N=C2/NC(=O)CS2)n1 | -6 | -2 | 2 | 2 | 6 | 37*
Cc1c[nH]c2cccc(-c3ccc(Cl)cc3Cl)c12 | 1 | x | x | 8 | x | -1
COc1cccc(-c2ccc3c(c2)O[C@@H](CN(C)C(=O)C2CCOCC2)[C@H](C)CN([C@H](C)CO)S3(=O)=O)c1 | 6 | 8 | 5 | -4 | -4 | 22*
C#CCn1c(=NC(=O)c2sc3ccccc3c2Cl)sc2cc(S(N)(=O)=O)ccc21 | 1 | 82* | -9 | -4 | 11 | 3
Cc1ccc(CN2CCCCC(NC(=O)c3cccc([N+](=O)[O-])c3)C2=O)cc1 (configuration not stated) | -3 | x | x | 0 | x | -1
COc1ccccc1N1CCN(S(=O)(=O)c2cccs2)CC1 | -3 | 12 | -2 | -3 | 2 | 39*
O=C(N/N=C/c1ccc(OC(F)F)cc1)c1ccc(CSc2nc3ccccc3[nH]2)cc1 | 13 | 0 | 8 | -1 | -7 | 25*
Cc1cc(C)n(CCCNC(=O)CCNS(=O)(=O)c2ccccc2C(F)(F)F)n1 | -1 | 0 | 11 | 1 | 9 | 24*
CS(=O)(=O)N1CCc2cc(C(=O)N3CCN(c4ccccc4F)CC3)ccc21 | 5 | -4 | 9 | 4 | -9 | 23*
COc1ccc(CCN(C(=O)C(F)(F)F)C(C(=O)NC2CCCCC2)c2ccc(C)s2)cc1OC (configuration not stated) | -3 | -12 | -4 | 0 | -2 | 29*
Cc1ccccc1N(CC(=O)N1CCN(Cc2ccccc2)CC1)S(C)(=O)=O | 7 | -7 | -6 | 0 | 2 | 21*
CCc1cccc(OCC(=O)Nc2ccc(S(=O)(=O)Nc3ccccn3)cc2)c1 | -2 | -4 | 3 | 3 | -2 | 79*
Cc1ccc(OCC(=O)N2CCN(C3=NS(=O)(=O)c4ccccc43)CC2)cc1 | 0 | -22 | -2 | -1 | 0 | -6
CCOC(=O)c1cc(-c2ccc(N3CCOCC3)cc2)nn1-c1ccccc1 | 3 | -4 | 8 | -1 | 5 | 5
CN(C)c1cc(-c2ccc(Cl)c(Cl)c2)oc(=O)c1Cl | -2 | -11 | -1 | 0 | 4 | 3
C/C(C/C(C)=C1/SC(=S)NC1=O)=C1\SC(=S)NC1=O | 18* | -1 | 7 | 20* | 3 | 45*
NC(=O)C1CCN(CCS(=O)(=O)c2ccc(Cl)cc2)CC1 | -2 | 2 | 3 | -1 | 8 | 6
CC(C)NC(=O)COc1ccc(OCc2ccccc2)cc1 | 2 | -6 | -4 | -2 | 11 | -1
COC(=O)NCc1ccc2c(c1)OCO2 | -1 | -5 | 0 | -5 | 13 | -2
O=C(OCC(=O)N1CCc2ccccc21)c1ccc([N+](=O)[O-])o1 | 3 | -4 | 2 | 16* | 5 | 5
COC(=O)C1=CN(c2ccc(OC)cc2)C(N)=C(C#N)C1c1cccc2ccccc12 (configuration not stated) | 4 | -5 | 1 | 3 | -2 | 9
CC(=O)C(C(C)=O)c1c(Cl)c(O)c(O)c2c(C(=O)c3ccccc3)coc12 | -2 | 8 | -2 | 51* | -9 | 0
Cc1ccc2cc(NC(=O)C3(C)CCN3C(C)C)ccc2n1 (configuration not stated) | 0 | -5 | -4 | 0 | -17 | 2
COC(=O)c1ccc2nc(-c3ccc(OC)c(OC)c3)c(Cc3ccccc3C(F)(F)F)n2c1 | 5 | -3 | 5 | 2 | 0 | 24*
SMILES | MBD2 DNA inh | ARFGAP1 inhibitor | TCR-CD3 inh | LEDGF integ inh | ASAP1 GAP inh | UHRF1 MBD2 ctr
O=C(C1CCN(S(=O)(=O)c2cnc[nH]2)CC1)N1CCc2ccccc2C1 | -2 | 1 | -2 | -2 | 0 | 30*
COc1ccc(-c2c(-c3cc(OC)cc(OC)c3)n(C)c3ccc(-c4cnc(N)nc4)cc23)cc1 | 2 | 0 | 5 | -5 | -3 | 0
O=C(Cc1cccc(NC(=O)C2CCCN(C(=O)C3CCCCC3)C2)c1)Nc1ccc(C(=O)N2CCCCC2)cc1 (configuration not stated) | -7 | 15 | 0 | 1 | -12 | 0
Cc1ccc(S(=O)(=O)/N=C2\C=C(NS(=O)(=O)c3ccccc3)C(=O)c3ccccc32)c(C)c1 | -17 | -4 | -3 | 2 | -8 | -2
COc1cccc(NC(=O)Cn2c(=O)n(C)c(=O)c3sc4c(c32)COC(C)(C)C4)c1 | -3 | 2 | -4 | -1 | 5 | -1
COc1ccc(/C=C/C(=O)Nc2ccc(S(=O)(=O)N3CCOCC3)cc2)c(OC)c1 | -2 | 9 | -3 | 2 | 15 | -3
COc1ccc(C)cc1NC(=O)C(Sc1nncn1C)c1ccccc1 (configuration not stated) | 2 | 18 | 8 | 0 | 5 | 24*
N#Cc1ccc(C(=O)Nc2cccc(S(=O)(=O)NC3=NCCC3)c2)cc1 | 0 | -5 | 4 | -1 | -4 | 7
